Data taken from article PMC7688529 (British Journal of Clinical Pharmacology, 2020).
Like-named read-outs stand apart in the source and are kept apart here.

How the values were obtained:
[1] = Stability in human plasma samples; assay type: physicochemical
[2] = assay type: in vivo, human; details: for Ratio of geometric means (treatment A/B; 90% CI) of AUC0‐t / Ratio of geometric means (treatment A/B; 90% CI) of AUC0‐∞ / Ratio of geometric means (treatment A/B; 90% CI) of Cmax: FDC‐2 vs free combination (EU‐sourced tadalafil); for CVw of AUC0‐t / CVw of AUC0‐∞ / CVw of Cmax: FDC‐2 vs free combination, intrasubject coefficient of variation; for AUC / Cmax / half-life: geometric mean (95% CI); for Cmax: Treatment A FDC (FDC‐2, 10 mg/40 mg), single dose, fasted, healthy subjects
Summary of the method: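 Healthy subjects randomized to A/B or B/A. Single oral dose: 10 mg/40 mg FDC, or macitentan 10 mg plus 2 × 20 mg EU-sourced tadalafil. Fasted ≥10 h pre- to 4 h post-dose. Blood (K3EDTA) from predose to 216 h; spun ~1500 g, 10 min, 4 ± 2°C; stored ≤ −75°C, light-protected. LC-MS/MS with isotope-labelled standards. Geometric mean ratios (90% CI) and CVw from mixed-effects model.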

[3] = Study AC‐077‐101: safety and tolerability evaluation; assay type: in vivo, human; details: both studies AC‐077‐101 and AC‐077‐103; administered as FDC product or as a free combination
[4] = assay type: in vivo, human; details: for CVw of AUC0‐t / CVw of AUC0‐∞ / CVw of Cmax: intrasubject coefficient of variation; for Tmax: median (range)
Summary of the method: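 Healthy subjects; randomized crossover; single oral fasted dose of the 10 mg/40 mg macitentan/tadalafil FDC vs a free combination with US-sourced tadalafil; evaluated per group. Fluids withheld 1 h pre- to 1 h post-dose; observation 216–288 h. Macitentan/ACT-132577 by LC-MS/MS after acetonitrile/ethanol protein precipitation; tadalafil by LC-MS/MS after tert-butyl methyl ether extraction. Geometric mean ratios with 90% CI and intrasubject variability from a mixed-effects model.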

[5] = Treatment B free combination (EU‐sourced tadalafil), median (range)
[6] = human, plasma, oral, t1/2, Treatment A FDC (FDC‐2)
[7] = human, plasma, oral, t1/2, Treatment B free combination (EU‐sourced tadalafil)
[8] = Group 1, FDC‐1 vs free combination (US‐sourced tadalafil)
[9] = Group 1, FDC‐1 vs free combination
[10] = Group 2, FDC‐2 vs free combination (US‐sourced tadalafil)
[11] = Group 2, FDC‐2 vs free combination
[12] = human, plasma, oral, Group 1, Treatment A FDC‐1 (macitentan/tadalafil 10 mg/40 mg), single dose, fasted, healthy subjects, geometric mean (95% CI)
[13] = human, plasma, oral, Group 2, Treatment B free combination (US‐sourced tadalafil), geometric mean (95% CI)
[14] = human, plasma, oral, t1/2, Group 1, Treatment A FDC‐1, geometric mean (95% CI)
[15] = human, plasma, oral, t1/2, Group 1, Treatment B free combination (US‐sourced tadalafil), geometric mean (95% CI)
[16] = human, plasma, oral, t1/2, Group 2, Treatment A FDC‐2, geometric mean (95% CI)
[17] = human, plasma, oral, t1/2, Group 2, Treatment B free combination (US‐sourced tadalafil), geometric mean (95% CI)
[18] = human, plasma, oral, tmax, Group 1, Treatment A FDC‐1
[19] = human, plasma, oral, tmax, Group 1, Treatment B free combination (US‐sourced tadalafil)
[20] = human, plasma, oral, tmax, Group 2, Treatment A FDC‐2
[21] = human, plasma, oral, tmax, Group 2, Treatment B free combination (US‐sourced tadalafil)

SMILES: CCCNS(=O)(=O)Nc1ncnc(OCCOc2ncc(Br)cn2)c1-c1ccc(Br)cc1 [Macitentan, macitentan]
- stability in plasma samples at room‐temperature [1]: at least 3 days
- stability in plasma samples, freeze/thaw cycles [1]: at least 3 freeze/thaw cycles
- stability in plasma samples, storage at −20°C [1]: ≥ 36 months
- Ratio of geometric means (treatment A/B; 90% CI) of AUC0‐t [2]: 1.0038 (0.9677, 1.0413)
- Ratio of geometric means (treatment A/B; 90% CI) of AUC0‐∞ [2]: 1.0015 (0.9675, 1.0367)
- Ratio of geometric means (treatment A/B; 90% CI) of Cmax [2]: 1.0608 (1.0014, 1.1238)
- CVw of AUC0‐t [2]: 8.94%
- CVw of AUC0‐∞ [2]: 8.42%
- CVw of Cmax [2]: 14.10%
- Tmax [2, 5]: 9.00 (4.2–24.0) h
- Tmax ([2]; human, plasma, oral): 9 h
- AUC ([2]; human, plasma, oral, AUC0‐t, Treatment A FDC (FDC‐2)): 5810 ng·h/mL
- AUC ([2]; human, plasma, oral, AUC0‐t, Treatment B free combination (EU‐sourced tadalafil)): 5790 ng·h/mL
- AUC ([2]; human, plasma, oral, AUC0‐∞, Treatment A FDC (FDC‐2)): 5890 ng·h/mL
- AUC ([2]; human, plasma, oral, AUC0‐∞, Treatment B free combination (EU‐sourced tadalafil)): 5880 ng·h/mL
- Cmax ([2]; human, plasma, oral): 175 ng/mL
- half-life [2, 6]: 16.1 h
- half-life [2, 7]: 16.1 h
- tolerability [3]: well tolerated
- Geometric means ratio (treatment A/B; 90% CI) of AUC0‐t [4, 8]: 0.9815 (0.9527, 1.0113)
- Geometric means ratio (treatment A/B; 90% CI) of AUC0‐∞ [4, 8]: 0.9818 (0.9537, 1.0109)
- Geometric means ratio (treatment A/B; 90% CI) of Cmax [4, 8]: 1.0045 (0.9631, 1.0478)
- CVw of AUC0‐t [4, 9]: 9.54%
- CVw of AUC0‐∞ [4, 9]: 9.31%
- CVw of Cmax [4, 9]: 13.50%
- AUC higher after FDC‐2 than after free combination ([4]; Group 2): approximately 10%
- Cmax higher after FDC‐2 than after free combination ([4]; Group 2): approximately 19%
- Geometric means ratio (treatment A/B; 90% CI) of AUC0‐t [4, 10]: 1.1014 (1.0652, 1.1389)
- Geometric means ratio (treatment A/B; 90% CI) of AUC0‐∞ [4, 10]: 1.0981 (1.0641, 1.1332)
- Geometric means ratio (treatment A/B; 90% CI) of Cmax [4, 10]: 1.1901 (1.1374, 1.2451)
- CVw of AUC0‐t [4, 11]: 10.80%
- CVw of AUC0‐∞ [4, 11]: 10.16%
- CVw of Cmax [4, 11]: 14.64%
- AUC ([4]; human, plasma, oral, AUC0‐t, Group 1, Treatment A FDC‐1, geometric mean (95% CI)): 4320 ng·h/mL
- AUC ([4]; human, plasma, oral, AUC0‐t, Group 1, Treatment B free combination (US‐sourced tadalafil), geometric mean (95% CI)): 4400 ng·h/mL
- AUC ([4]; human, plasma, oral, AUC0‐t, Group 2, Treatment A FDC‐2, geometric mean (95% CI)): 4740 ng·h/mL
- AUC ([4]; human, plasma, oral, AUC0‐t, Group 2, Treatment B free combination (US‐sourced tadalafil), geometric mean (95% CI)): 4300 ng·h/mL
- AUC ([4]; human, plasma, oral, AUC0‐∞, Group 1, Treatment A FDC‐1, geometric mean (95% CI)): 4430 ng·h/mL
- AUC ([4]; human, plasma, oral, AUC0‐∞, Group 1, Treatment B free combination (US‐sourced tadalafil), geometric mean (95% CI)): 4510 ng·h/mL
- AUC ([4]; human, plasma, oral, AUC0‐∞, Group 2, Treatment A FDC‐2, geometric mean (95% CI)): 4830 ng·h/mL
- AUC ([4]; human, plasma, oral, AUC0‐∞, Group 2, Treatment B free combination (US‐sourced tadalafil), geometric mean (95% CI)): 4390 ng·h/mL
- Cmax [4, 12]: 169 ng/mL
- Cmax [4, 13]: 163 ng/mL
- half-life [4, 14]: 13.8 h
- half-life [4, 15]: 14 h
- half-life [4, 16]: 13.8 h
- half-life [4, 17]: 14.4 h
- Tmax [4, 18]: 9 h
- Tmax [4, 19]: 9 h
- Tmax [4, 20]: 9 h
- Tmax [4, 21]: 9 h

SMILES: CN1CC(=O)N2[C@H](c3ccc4c(c3)OCO4)c3[nH]c4ccccc4c3C[C@@H]2C1=O [Tadalafil, tadalafil]
- stability in plasma samples at room‐temperature [1]: at least 6 hours
- stability in plasma samples, freeze/thaw cycles [1]: ≥ 3 freeze/thaw cycles
- Ratio of geometric means (treatment A/B; 90% CI) of AUC0‐t [2]: 1.0040 (0.9584, 1.0517)
- Ratio of geometric means (treatment A/B; 90% CI) of AUC0‐∞ [2]: 1.0047 (0.9591, 1.0525)
- Ratio of geometric means (treatment A/B; 90% CI) of Cmax [2]: 0.9015 (0.8413, 0.9661)
- CVw of AUC0‐t [2]: 11.35%
- CVw of AUC0‐∞ [2]: 11.34%
- CVw of Cmax [2]: 16.96%
- Tmax [2, 5]: 1.75 (1.0–5.0) h
- Cmax ([2]; human, plasma, oral): 539 ng/mL
- half-life [2, 6]: 23.3 h
- half-life [2, 7]: 22.6 h
- Tmax ([2]; human, plasma, oral, tmax, Treatment A FDC (FDC‐2), median (range)): 2 h
- tolerability [3]: well tolerated
- lower bound of the 90% CI of the geometric mean ratio of Cmax ([4]; FDC‐1 vs free combination, bioequivalence limits 0.8000–1.2500): 0.7167
- AUC lower after FDC‐1 than after free combination ([4]; Group 1): ~8%
- Cmax lower after FDC‐1 than after free combination ([4]; Group 1): approximately 24%
- Geometric means ratio (treatment A/B; 90% CI) of AUC0‐t [4, 8]: 0.9151 (0.8687, 0.9639)
- Geometric means ratio (treatment A/B; 90% CI) of AUC0‐∞ [4, 8]: 0.9172 (0.8707, 0.9662)
- Geometric means ratio (treatment A/B; 90% CI) of Cmax [4, 8]: 0.7588 (0.7167, 0.8034)
- CVw of AUC0‐t [4, 9]: 16.71%
- CVw of AUC0‐∞ [4, 9]: 16.70%
- CVw of Cmax [4, 9]: 18.38%
- t1/2 ([4]; Group 1, Treatment B free combination (US‐sourced tadalafil), geometric mean (95% CI)): 18.066 (16.472, 19.815) h
- Tmax ([4]; Group 1, Treatment B free combination (US‐sourced tadalafil)): 3.00 (1.0–5.0) h
- Geometric means ratio (treatment A/B; 90% CI) of AUC0‐t [4, 10]: 0.9764 (0.9293, 1.0259)
- Geometric means ratio (treatment A/B; 90% CI) of AUC0‐∞ [4, 10]: 0.9765 (0.9293, 1.0260)
- Geometric means ratio (treatment A/B; 90% CI) of Cmax [4, 10]: 0.9576 (0.9063, 1.0118)
- CVw of AUC0‐t [4, 11]: 16.01%
- CVw of AUC0‐∞ [4, 11]: 16.02%
- CVw of Cmax [4, 11]: 17.86%
- Cmax [4, 12]: 385 ng/mL
- Cmax [4, 13]: 490 ng/mL
- half-life [4, 14]: 18.4 h
- half-life [4, 16]: 18.1 h
- half-life [4, 17]: 18.5 h
- Tmax [4, 18]: 4 h
- Tmax [4, 19]: ~3 h
- Tmax [4, 20]: 3 h
- Tmax [4, 21]: 3 h

SMILES: NS(=O)(=O)Nc1ncnc(OCCOc2ncc(Br)cn2)c1-c1ccc(Br)cc1 [ACT‐132577]
- stability in plasma samples at room‐temperature [1]: at least 3 days
- stability in plasma samples, freeze/thaw cycles [1]: at least 3 freeze/thaw cycles
- stability in plasma samples, storage at −20°C [1]: ≥ 36 months
- Ratio of geometric means (treatment A/B; 90% CI) of AUC0‐t [2]: 0.9970 (0.9651, 1.0300)
- Ratio of geometric means (treatment A/B; 90% CI) of AUC0‐∞ [2]: 0.9936 (0.9619, 1.0264)
- Ratio of geometric means (treatment A/B; 90% CI) of Cmax [2]: 1.0198 (0.9819, 1.0591)
- CVw of AUC0‐t [2]: 7.93%
- CVw of AUC0‐∞ [2]: 7.91%
- CVw of Cmax [2]: 9.24%
- Tmax [2, 5]: 48.00 (24.0–72.1) h
- Tmax ([2]; human, plasma, oral): 48 h
- Cmax ([2]; human, plasma, oral): 163 ng/mL
- half-life [2, 6]: 49.4 h
- half-life [2, 7]: 50.4 h
- Geometric means ratio (treatment A/B; 90% CI) of AUC0‐t [4, 8]: 0.9826(0.9550, 1.0110)
- Geometric means ratio (treatment A/B; 90% CI) of AUC0‐∞ [4, 8]: 0.9836(0.9572, 1.0107)
- Geometric means ratio (treatment A/B; 90% CI) of Cmax [4, 8]: 0.9935 (0.9616, 1.0264)
- CVw of AUC0‐t [4, 9]: 9.03%
- CVw of AUC0‐∞ [4, 9]: 8.61%
- CVw of Cmax [4, 9]: 10.32%
- AUC higher after FDC‐2 than after free combination ([4]; Group 2): ~9%
- Cmax higher after FDC‐2 than after free combination ([4]; Group 2): approximately 10%
- Geometric means ratio (treatment A/B; 90% CI) of AUC0‐t [4, 10]: 1.0925 (1.0545, 1.1319)
- Geometric means ratio (treatment A/B; 90% CI) of AUC0‐∞ [4, 10]: 1.0884 (1.0502, 1.1281)
- Geometric means ratio (treatment A/B; 90% CI) of Cmax [4, 10]: 1.0983 (1.0470, 1.1520)
- CVw of AUC0‐t [4, 11]: 11.20%
- CVw of AUC0‐∞ [4, 11]: 11.31%
- CVw of Cmax [4, 11]: 15.15%
- Cmax [4, 12]: 158 ng/mL
- Cmax [4, 13]: 150 ng/mL
- half-life [4, 15]: 48.5 h
- half-life [4, 16]: 50.5 h
- half-life [4, 17]: 50.3 h
- Tmax [4, 18]: 48 h
- Tmax [4, 19]: 48 h
- Tmax [4, 20]: 48 h
- Tmax [4, 21]: 48 h
